Source: ChEMBL document CHEMBL5649170, “Sustained microglial depletion with CSF1R inhibitor impairs parenchymal plaque development in an Alzheimer's disease model” (Nat Commun, 2019)
The source made the active and inactive calls. The calls are words filed in the database; no cut-off is given here.

What was measured:
[1] = target: Phosphatidylinositol 4-kinase beta (Homo sapiens, UniProt Q9UBF8); assay: Inhibition of PI4KB (unknown origin)
[2] = target: Mitogen-activated protein kinase kinase kinase kinase 4 (Homo sapiens, UniProt O95819); assay: Inhibition of MAP4K4 (unknown origin)
[3] = target: T1, Macrophage colony-stimulating factor 1 receptor (Mus musculus) (UniProt P09581); assay: In vivo inhibition of CSF1R in wildtype mouse assessed as number of S100bteta positive cells per FOV in somatosensory cortex at 1200 ppm administered as rodent chow for 10 to 24 weeks by immunolabelling based confocal microscopic analysis (reference value: 14 to 342); assay type: functional; conditions: route po, time 10-24 weeks
T1 sequence (whole entry): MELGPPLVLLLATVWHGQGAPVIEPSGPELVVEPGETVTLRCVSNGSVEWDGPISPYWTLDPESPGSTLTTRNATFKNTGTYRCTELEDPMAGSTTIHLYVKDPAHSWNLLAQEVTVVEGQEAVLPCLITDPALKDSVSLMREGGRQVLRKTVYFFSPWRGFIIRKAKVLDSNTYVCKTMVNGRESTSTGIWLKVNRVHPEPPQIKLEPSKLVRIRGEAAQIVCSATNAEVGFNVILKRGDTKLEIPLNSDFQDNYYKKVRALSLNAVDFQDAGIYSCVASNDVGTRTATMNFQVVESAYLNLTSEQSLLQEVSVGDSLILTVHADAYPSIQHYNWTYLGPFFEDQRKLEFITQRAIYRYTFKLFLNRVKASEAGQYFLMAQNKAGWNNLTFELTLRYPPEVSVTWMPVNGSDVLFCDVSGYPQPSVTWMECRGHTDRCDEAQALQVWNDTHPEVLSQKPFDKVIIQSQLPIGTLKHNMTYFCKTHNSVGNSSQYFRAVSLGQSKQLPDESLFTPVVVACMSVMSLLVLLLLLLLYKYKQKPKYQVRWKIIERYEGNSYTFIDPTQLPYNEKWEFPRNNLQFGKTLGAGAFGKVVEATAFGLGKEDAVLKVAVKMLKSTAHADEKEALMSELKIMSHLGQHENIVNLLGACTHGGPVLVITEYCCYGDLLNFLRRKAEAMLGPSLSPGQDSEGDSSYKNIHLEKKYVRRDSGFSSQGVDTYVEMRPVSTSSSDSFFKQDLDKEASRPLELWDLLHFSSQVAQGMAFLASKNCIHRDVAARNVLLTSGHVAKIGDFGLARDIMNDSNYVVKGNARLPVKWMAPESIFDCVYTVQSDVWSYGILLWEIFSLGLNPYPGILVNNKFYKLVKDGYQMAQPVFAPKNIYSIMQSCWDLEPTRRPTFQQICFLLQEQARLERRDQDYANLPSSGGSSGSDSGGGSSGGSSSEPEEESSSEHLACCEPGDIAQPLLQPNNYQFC

Mus musculus [4] = assay: Antialzheimer activity in 5XFAD mouse assessed as number of triads at 1200 ppm administered as rodent chow for 10 to 24 weeks by Y-maze test (reference value: 3 to 9); assay type: functional; conditions: route po, time 10-24 weeks
Summary of the method: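 Y-maze: the sequence of arm entries was scored live and video-recorded. Triads were counted as sequential entries into three different arms. Mice had received 1200 ppm PLX5622 or control chow from 1.5 months of age.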

[5] = target: Phosphorylase b kinase gamma catalytic chain, liver/testis isoform (Homo sapiens, UniProt P15735); assay: Inhibition of PHKG2 (unknown origin)
[6] = target: Proto-oncogene tyrosine-protein kinase Src (Homo sapiens, UniProt P12931); assay: Inhibition of SRC (unknown origin)
Chain of Proto-oncogene tyrosine-protein kinase Src (P12931 2-536 limits assumed): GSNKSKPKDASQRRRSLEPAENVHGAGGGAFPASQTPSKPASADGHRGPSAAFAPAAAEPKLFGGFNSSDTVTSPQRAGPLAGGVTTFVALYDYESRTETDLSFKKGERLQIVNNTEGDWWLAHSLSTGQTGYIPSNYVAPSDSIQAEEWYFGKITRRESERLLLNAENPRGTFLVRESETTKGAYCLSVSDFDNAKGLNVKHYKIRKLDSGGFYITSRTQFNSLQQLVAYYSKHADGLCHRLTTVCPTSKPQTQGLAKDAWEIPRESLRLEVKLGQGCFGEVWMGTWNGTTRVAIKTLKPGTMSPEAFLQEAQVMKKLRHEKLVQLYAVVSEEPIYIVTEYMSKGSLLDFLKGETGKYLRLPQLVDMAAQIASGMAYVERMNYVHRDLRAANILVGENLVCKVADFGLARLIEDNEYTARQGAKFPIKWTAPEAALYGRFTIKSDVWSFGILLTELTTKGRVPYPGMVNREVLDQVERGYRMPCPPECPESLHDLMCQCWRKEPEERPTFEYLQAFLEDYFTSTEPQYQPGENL

Mus musculus [7] = assay: Prevention of Fcrls gene upregulation in 5XFAD mouse hippocampus at 1200 ppm administered as rodent chow starting from 1.5 months and measured after 7 months by Nanostring analysis; assay type: functional, tissue-based; conditions: route po, time 5.5 months
[8] = Effect on Ctsz gene expression in wild type mouse cortex at 1200 ppm administered as rodent chow starting from 1.5 months and measured after 7 months by RNA-Seq analysis (reference value: 12.903 to 16.267 RPKM); assay type: functional; conditions: route po, time 5.5 months, 4015 h
[9] = target: Tyrosine-protein kinase Fgr (Homo sapiens, UniProt P09769); assay: Inhibition of FGR (unknown origin)
Chain of Tyrosine-protein kinase Fgr (P09769 whole entry): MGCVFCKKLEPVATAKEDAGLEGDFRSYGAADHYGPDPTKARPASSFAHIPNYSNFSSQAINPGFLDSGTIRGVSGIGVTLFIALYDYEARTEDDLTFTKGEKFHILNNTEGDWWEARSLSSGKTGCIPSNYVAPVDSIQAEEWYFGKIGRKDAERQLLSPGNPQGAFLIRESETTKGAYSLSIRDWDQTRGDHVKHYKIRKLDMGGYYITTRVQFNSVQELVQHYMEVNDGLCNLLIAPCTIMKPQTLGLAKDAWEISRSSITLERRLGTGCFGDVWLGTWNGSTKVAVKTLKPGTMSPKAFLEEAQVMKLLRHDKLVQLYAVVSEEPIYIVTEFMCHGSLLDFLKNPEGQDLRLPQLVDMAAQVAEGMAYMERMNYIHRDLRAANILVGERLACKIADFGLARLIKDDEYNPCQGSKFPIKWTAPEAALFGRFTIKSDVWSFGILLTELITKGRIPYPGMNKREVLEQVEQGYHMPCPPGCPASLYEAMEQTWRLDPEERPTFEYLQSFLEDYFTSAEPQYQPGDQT

Mus musculus [10] = assay: Prevention of Gls gene downregulation in 5XFAD mouse hippocampus at 1200 ppm administered as rodent chow starting from 1.5 months and measured after 7 months by Nanostring analysis; assay type: functional, tissue-based; conditions: route po, time 5.5 months
Mus musculus [11] = assay: Prevention of Cx3cr1 gene upregulation in 5XFAD mouse hippocampus at 1200 ppm administered as rodent chow starting from 1.5 months and measured after 7 months by Nanostring analysis; assay type: functional, tissue-based; conditions: route po, time 5.5 months
[12] = target: Vascular endothelial growth factor receptor 3 (Homo sapiens, UniProt P35916); assay: Inhibition of FLT4 (unknown origin)
Chain of Vascular endothelial growth factor receptor 3 (P35916 whole entry): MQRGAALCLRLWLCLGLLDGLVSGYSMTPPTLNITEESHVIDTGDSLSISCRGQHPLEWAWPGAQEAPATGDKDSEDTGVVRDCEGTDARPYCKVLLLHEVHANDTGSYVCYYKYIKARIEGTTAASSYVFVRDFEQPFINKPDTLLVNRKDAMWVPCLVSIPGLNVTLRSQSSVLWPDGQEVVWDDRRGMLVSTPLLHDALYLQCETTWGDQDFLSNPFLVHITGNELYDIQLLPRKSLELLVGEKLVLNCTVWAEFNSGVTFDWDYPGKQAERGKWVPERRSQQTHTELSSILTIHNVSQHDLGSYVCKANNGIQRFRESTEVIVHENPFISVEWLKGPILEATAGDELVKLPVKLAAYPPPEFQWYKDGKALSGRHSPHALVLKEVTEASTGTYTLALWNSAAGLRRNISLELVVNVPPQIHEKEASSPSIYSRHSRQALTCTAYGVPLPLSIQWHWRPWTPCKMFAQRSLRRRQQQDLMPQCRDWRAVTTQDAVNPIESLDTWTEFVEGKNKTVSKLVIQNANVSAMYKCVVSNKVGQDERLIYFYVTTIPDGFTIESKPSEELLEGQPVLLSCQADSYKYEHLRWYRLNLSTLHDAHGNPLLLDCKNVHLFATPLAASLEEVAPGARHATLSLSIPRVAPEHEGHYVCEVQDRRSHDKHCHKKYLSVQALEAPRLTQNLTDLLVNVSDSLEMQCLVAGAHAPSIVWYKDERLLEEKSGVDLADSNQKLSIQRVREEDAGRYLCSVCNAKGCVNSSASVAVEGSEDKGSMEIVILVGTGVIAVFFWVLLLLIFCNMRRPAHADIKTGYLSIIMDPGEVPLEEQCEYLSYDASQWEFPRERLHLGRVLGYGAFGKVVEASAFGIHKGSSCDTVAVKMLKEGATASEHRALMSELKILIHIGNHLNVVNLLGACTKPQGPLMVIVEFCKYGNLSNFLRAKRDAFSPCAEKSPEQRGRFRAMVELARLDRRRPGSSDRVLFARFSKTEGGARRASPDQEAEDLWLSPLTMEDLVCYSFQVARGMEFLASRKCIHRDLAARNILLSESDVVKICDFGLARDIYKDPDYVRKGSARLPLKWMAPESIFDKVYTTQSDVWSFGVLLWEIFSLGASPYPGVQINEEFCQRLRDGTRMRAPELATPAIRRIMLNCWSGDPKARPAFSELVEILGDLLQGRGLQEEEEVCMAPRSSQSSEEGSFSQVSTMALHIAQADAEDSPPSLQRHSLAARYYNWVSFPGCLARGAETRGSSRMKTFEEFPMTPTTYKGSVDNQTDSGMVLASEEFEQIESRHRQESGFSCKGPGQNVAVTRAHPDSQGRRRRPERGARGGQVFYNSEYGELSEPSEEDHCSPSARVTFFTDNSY

[13] = Effect on Itgax gene expression in wild type mouse thalamus at 1200 ppm administered as rodent chow starting from 1.5 months and measured after 7 months by RNA-Seq analysis (reference value: 0.077 to 0.240 RPKM); assay type: functional; conditions: route po, time 5.5 months, 4015 h
[14] = Oral bioavailability in male rat at 45 mg/kg administered as single via gavage; assay type: ADME, organism-based; conditions: in vivo
[15] = target: Fibroblast growth factor receptor 3 (Homo sapiens, UniProt P22607); assay: Inhibition of FGFR3 (unknown origin)
Chain of Fibroblast growth factor receptor 3 (P22607 whole entry): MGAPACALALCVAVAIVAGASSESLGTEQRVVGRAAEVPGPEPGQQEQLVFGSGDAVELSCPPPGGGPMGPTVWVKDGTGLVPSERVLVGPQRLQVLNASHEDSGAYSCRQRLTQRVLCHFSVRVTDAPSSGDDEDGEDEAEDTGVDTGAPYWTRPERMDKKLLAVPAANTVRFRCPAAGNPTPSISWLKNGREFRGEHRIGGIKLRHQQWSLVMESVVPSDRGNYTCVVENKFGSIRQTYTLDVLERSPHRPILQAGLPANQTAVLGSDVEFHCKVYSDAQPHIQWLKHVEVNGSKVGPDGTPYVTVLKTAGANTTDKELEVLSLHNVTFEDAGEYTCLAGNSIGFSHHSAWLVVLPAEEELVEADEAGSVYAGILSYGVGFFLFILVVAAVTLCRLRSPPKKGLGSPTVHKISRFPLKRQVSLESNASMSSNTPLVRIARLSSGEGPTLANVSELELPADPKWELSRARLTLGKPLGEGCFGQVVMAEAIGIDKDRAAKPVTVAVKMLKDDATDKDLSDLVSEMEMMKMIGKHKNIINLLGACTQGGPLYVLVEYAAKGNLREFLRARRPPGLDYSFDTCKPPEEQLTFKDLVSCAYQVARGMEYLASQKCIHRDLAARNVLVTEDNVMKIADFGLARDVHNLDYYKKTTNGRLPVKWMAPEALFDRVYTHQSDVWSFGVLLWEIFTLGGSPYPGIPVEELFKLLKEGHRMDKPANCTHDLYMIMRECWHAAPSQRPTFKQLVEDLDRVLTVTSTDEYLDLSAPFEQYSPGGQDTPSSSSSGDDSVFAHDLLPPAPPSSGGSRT

[16] = target: Phosphatidylinositol 3-kinase catalytic subunit type 3 (Homo sapiens, UniProt Q8NEB9); assay: Inhibition of PIK3C3 (unknown origin)
Mus musculus [17] = assay: Prevention of Cacnb4 gene downregulation in 5XFAD mouse hippocampus at 1200 ppm administered as rodent chow starting from 1.5 months and measured after 7 months by Nanostring analysis; assay type: functional, tissue-based; conditions: route po, time 5.5 months
[18] = target: Serine/threonine-protein kinase 4 (Homo sapiens, UniProt Q13043); assay: Inhibition of STK4 (unknown origin)
Chain of Serine/threonine-protein kinase 4 (Q13043 whole entry): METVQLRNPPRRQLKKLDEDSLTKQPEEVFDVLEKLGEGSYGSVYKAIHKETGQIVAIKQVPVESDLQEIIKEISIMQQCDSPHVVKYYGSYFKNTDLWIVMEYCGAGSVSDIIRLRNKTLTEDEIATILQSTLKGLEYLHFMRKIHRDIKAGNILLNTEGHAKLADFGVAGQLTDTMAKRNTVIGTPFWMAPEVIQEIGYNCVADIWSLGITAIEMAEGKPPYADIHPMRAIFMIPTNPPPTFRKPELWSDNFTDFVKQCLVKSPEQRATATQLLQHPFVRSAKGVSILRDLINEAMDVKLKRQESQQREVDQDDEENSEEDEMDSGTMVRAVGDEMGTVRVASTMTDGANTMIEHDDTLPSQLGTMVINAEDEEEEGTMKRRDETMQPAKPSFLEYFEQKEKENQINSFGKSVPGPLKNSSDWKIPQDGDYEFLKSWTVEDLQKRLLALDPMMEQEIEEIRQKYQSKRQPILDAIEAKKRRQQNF

[19] = Effect on Dusp5 gene expression in wildtype mouse hippocampus assessed as percent change in Reads Per kilo base per Million mapped reads at 1200 ppm administered as rodent chow starting from 1.5 months and measured after 7 months by RNA-Seq analysis (reference value: 75.632 to 114.605 %); assay type: functional; conditions: route po, time 5.5 months, 4015 h
[20] = target: AMP-activated protein kinase (AMPK) alpha-1/beta-1/gamma-1 (Homo sapiens, UniProt P54619+Q13131+Q9Y478); assay: Inhibition of AMPK_A1/B1/G1 (unknown origin); assay type: protein-complex assay
[21] = target: Interleukin-1 receptor-associated kinase 4 (Homo sapiens, UniProt Q9NWZ3); assay: Inhibition of IRAK4 (unknown origin)
Chain of Interleukin-1 receptor-associated kinase 4 (Q9NWZ3 whole entry): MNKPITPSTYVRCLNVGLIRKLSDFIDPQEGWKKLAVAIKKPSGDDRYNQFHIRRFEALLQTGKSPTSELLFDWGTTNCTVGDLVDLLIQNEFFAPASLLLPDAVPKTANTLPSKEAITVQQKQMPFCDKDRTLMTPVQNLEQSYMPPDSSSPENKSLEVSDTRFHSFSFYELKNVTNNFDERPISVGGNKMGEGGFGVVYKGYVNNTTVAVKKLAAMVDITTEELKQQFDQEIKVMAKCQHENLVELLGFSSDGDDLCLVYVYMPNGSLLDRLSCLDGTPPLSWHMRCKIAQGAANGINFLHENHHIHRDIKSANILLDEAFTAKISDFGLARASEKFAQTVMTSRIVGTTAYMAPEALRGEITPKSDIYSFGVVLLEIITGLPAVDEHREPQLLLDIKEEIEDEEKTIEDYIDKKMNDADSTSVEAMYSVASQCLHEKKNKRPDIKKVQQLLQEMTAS

[22] = Effect on Cx3cr1 gene expression in wild type mouse thalamus at 1200 ppm administered as rodent chow starting from 1.5 months and measured after 7 months by RNA-Seq analysis (reference value: 10.263 to 12.137 RPKM); assay type: functional; conditions: route po, time 5.5 months, 4015 h
[23] = Drug concentration in wildtype mouse plasma at 1200 ppm administered as rodent chow for 10 to 24 weeks; assay type: ADME, cell-free; conditions: po, time 10-24 weeks
Summary of the method: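 WT or 5xFAD mice were started at 1.5 months of age on PLX5622 formulated at 1200 ppm in AIN-76A chow, with control chow as comparison. Feeding ran for 10 or 24 weeks. Terminal plasma and brain drug levels were then measured. Groups were sex-balanced and compared by two-tailed independent t-test.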

[24] = Effect on Cst7 gene expression in wild type mouse hippocampus at 1200 ppm administered as rodent chow starting from 1.5 months and measured after 7 months by RNA-Seq analysis (reference value: 0.079 to 0.447 RPKM); assay type: functional; conditions: route po, time 5.5 months, 4015 h

Chain of Phosphatidylinositol 4-kinase beta (Q9UBF8 whole entry): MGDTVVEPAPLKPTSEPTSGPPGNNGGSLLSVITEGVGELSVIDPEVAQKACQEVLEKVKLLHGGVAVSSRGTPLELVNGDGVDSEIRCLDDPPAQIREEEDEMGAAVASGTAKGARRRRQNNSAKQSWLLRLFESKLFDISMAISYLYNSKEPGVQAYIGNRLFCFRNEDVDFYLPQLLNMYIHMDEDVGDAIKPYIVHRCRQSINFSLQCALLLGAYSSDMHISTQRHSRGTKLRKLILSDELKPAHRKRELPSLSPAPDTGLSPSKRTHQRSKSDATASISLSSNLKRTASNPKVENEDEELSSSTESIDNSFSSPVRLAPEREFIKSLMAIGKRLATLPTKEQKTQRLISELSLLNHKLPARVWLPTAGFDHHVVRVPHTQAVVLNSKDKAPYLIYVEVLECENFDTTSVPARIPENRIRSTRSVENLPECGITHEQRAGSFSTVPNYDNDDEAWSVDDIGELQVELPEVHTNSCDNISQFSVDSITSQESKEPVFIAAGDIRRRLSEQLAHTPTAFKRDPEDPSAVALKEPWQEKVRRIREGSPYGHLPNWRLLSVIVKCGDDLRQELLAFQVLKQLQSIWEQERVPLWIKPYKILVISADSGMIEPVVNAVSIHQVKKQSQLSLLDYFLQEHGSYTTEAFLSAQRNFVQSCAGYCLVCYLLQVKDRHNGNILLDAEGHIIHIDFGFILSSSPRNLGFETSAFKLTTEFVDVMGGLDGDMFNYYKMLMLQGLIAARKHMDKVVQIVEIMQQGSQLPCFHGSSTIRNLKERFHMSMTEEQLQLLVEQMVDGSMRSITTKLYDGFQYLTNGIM

Compound: COc1ncc(F)cc1CNc1ccc(Cc2c[nH]c3ncc(C)cc23)c(F)n1 [PLX-5622]
- IC50 [1]: > 1000 nM
- IC50 [2]: > 1000 nM
- Activity [3]: 270
- Activity (Mus musculus [4]): 2
- IC50 [5]: > 1000 nM
- IC50 [6]: > 1000 nM
- Activity (Mus musculus [7]): Active
- Activity [8]: 11.205 RPKM
- IC50 [9]: > 1000 nM
- Activity (Mus musculus [10]): Active
- Activity (Mus musculus [11]): Active
- IC50 [12]: > 1000 nM
- Activity [13]: 0 RPKM
- bioavailability [14]: 95%
- IC50 [15]: > 1000 nM
- IC50 [16]: > 1000 nM
- Activity (Mus musculus [17]): Active
- IC50 [18]: > 1000 nM
- Activity [19]: 94.671%
- IC50 [20]: > 1000 nM
- IC50 [21]: > 1000 nM
- Activity [22]: 0.026 RPKM
- concentration [23]: 17.8 µM
- Activity [24]: 0 RPKM
